NR2E3 ag-1: activates human photoreceptor nuclear receptor NR2E3 | inhibition of corepressor binding, % at 4.78 µM | Q9Y5X4 | GST-NR2E3/biotin-RetCOR TR-FRET, 1536-well | actives 0.12% (n = 320,000);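 active means percent inhibition above the cutoff of mean plus 3 SD of all tested compounds, set per screening campaign, cut at about 20% in these data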;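 further: 0% = DMSO wells and 100% = biotin wells as full block of FRET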
Target sequence (Q9Y5X4 whole entry, looked up): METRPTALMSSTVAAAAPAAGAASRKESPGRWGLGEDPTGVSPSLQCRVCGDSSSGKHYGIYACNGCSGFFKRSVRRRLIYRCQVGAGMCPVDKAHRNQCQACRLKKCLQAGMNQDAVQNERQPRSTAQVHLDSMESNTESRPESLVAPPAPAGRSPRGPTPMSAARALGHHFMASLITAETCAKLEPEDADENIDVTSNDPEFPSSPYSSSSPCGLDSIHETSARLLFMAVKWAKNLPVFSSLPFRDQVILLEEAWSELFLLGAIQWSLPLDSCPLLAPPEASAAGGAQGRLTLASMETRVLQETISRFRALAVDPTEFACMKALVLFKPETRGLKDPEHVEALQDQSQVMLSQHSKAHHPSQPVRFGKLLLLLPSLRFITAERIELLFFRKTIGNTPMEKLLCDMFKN
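Test system: GST-NR2E3 and biotin-RetCOR proteins | Quantity: 1.35 nM GST-tagged NR2E3 final | Medium: Tris pH 7.5 | Also added: 7 nM biotin-RetCOR | Dosing: Compound at 4.8 µM, single dose | Timing: 5 h at 4 °C | Detection: Time-resolved FRET | Read-out basis: Percent inhibition | Benchmarks: Biotin wells as high control, 0.6% DMSO wells as low control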
KLK7 zymogen act: activates the human kallikrein-7 zymogen | activation, % at 7 µM | AID 652039 | purified proKLK7, EDANS-DABCYL substrate fluorescence; 100% is mature enzyme control, 0% vehicle | actives 0.9% (n = 370,000) | P49862;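 active means activation above the mean of all tested compounds plus 3 SD, computed per campaign excluding outliers beyond control limits, cut at about 13% in these data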
Target sequence (P49862 whole entry, looked up): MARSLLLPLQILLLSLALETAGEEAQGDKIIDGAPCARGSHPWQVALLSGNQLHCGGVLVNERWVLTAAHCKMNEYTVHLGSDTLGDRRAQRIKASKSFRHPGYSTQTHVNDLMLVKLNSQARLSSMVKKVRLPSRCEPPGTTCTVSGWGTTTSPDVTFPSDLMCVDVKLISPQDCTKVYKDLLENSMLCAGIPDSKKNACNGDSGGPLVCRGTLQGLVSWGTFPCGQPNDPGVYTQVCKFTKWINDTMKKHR
ADAM10 inh: inhibitors of human ADAM10; O14672; recombinant ADAM10, EDANS/DABCYL FRET peptide cleavage, 3 h; inhibition, % at 7 µM; actives 0.62% (n = 370,000);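 active means inhibition above a per-campaign cutoff equal to the mean of compounds falling between control-based bounds plus 3 SD, cut at about 20% in these data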;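 further: 0% = DMSO wells while the 100% control is not disclosed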
NR2E3 ag-2: activates human NR2E3 receptor. actives 0.35% (n = 360,000). CHO-S Gal4-NCOR/VP16-NR2E3 two-hybrid, luciferase. inhibition of corepressor binding, % at 3.98 µM;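 active means inhibition above the mean of all tested compounds plus 3 SD, cut at about 70% in these data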;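 further: 0% = DMSO with NR2E3 transfected cells and 100% = cells lacking NR2E3 construct; higher means lower luciferase signal from less NR2E3 corepressor binding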
ADAM17 inh: inhibitors of human ADAM17 | inhibition, % at 6.95 µM | recombinant ADAM17, EDANS/DABCYL FRET peptide cleavage | P78536 | actives 0.83% (n = 370,000) | AID 720648;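 active means inhibition above the mean of compounds lying between control limits plus 3 SD, set per campaign, cut at about 8.5% in these data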;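 further: 0% = DMSO-only wells as the low control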
GASC-1 inh: inhibitors of human GASC-1 (JMJD2C) demethylase; Q9H3R0; GST-JMJD2C(1-420) H3K9me3 demethylation, DELFIA europium; inhibition, % at 2.35 µM; actives 0.069% (n = 330,000); AID 2099;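 active means more than half of a compound's replicate wells show inhibition beyond 50%, single wells judged on their own value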;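 further: signal counts dimethyl H3K9 product captured on neutravidin plate; 0% = median of DMSO wells and 100% = 0.3 times that DMSO median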
NR2E3 ag conf: NR2E3 agonism confirmed in two-hybrid assay; shares compounds with NR2E3 ag-2; inhibition, % at 3.98 µM; actives 51% (n = 2,300); CHO-S mammalian two-hybrid NR2E3-NCOR, luciferase luminescence;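 active means average inhibition above a cutoff equal to the mean inhibition of all tested compounds plus one SD, cut at about 70% in these data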;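 further: 0% = DMSO in NR2E3 cells and 100% = DMSO in cells lacking NR2E3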
GAL4-VP16 luc: counter-screen for NR2E3 agonists: GAL4-VP16 reporter inhibitors; AID 624379; actives 29% (n = 2,300); inhibition, % at 3.98 µM; shares compounds with NR2E3 ag-2; CHO-S GAL4-VP16 luciferase reporter, luminescence;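 active means mean inhibition above a cutoff equal to the average over all tested compounds plus one standard deviation, cut at about 70% in these data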;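 further: luciferase from a UAS reporter driven by GAL4-VP16 transactivation; 0% = DMSO with VP16-transfected cells and 100% = DMSO with cells lacking VP16; higher means less reporter light so more repression of VP16 activity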
Active calls of the source: *; / = not tested or not shown. Rows were chosen to be rich in hits. Some 2.5% of all compounds tested hit in one or more screens of this group.

SMILES	NR2E3 ag-1	KLK7 zymogen act	ADAM10 inh	NR2E3 ag-2	ADAM17 inh	GASC-1 inh	NR2E3 ag conf	GAL4-VP16 luc
Cc1cc(OCC(=O)Nc2c(C(C)C)cccc2C(C)C)no1	/	0	-6	-16	-2	/	/	/
CSCC[C@H](NC(=O)Cc1c(C)c2c(cc(C)c3c(C)c(C)oc32)oc1=O)C(=O)O	/	-7	-157	-30	-69	-5	/	/
O=C(N/N=C/c1c(F)cccc1Cl)C(=O)N1CCCCCC1	0	1	-7	-5	-2	-4	/	/
Cc1ccc(-c2cc(C(F)F)n3ncc(C(=O)N4CCN(c5ccccn5)CC4)c3n2)cc1	3	1	-18	20	-2	-10	/	/
CN(Cc1cccc(Cl)c1Cl)C(=O)c1cccc(S(=O)(=O)N2CCN(Cc3ccccc3)CC2)c1	-1	0	18	56	7	3	86*	59
CC1(C(=O)Nc2ccc3c(c2)OCCO3)CCN1C(=O)Cc1ccc(-c2ccccc2)cc1 (stereo unspecified)	/	0	11	57	2	/	56	45
O=C(COc1ccccc1)N[C@@H]1c2ccccc2CC[C@@H]1O	/	0	-9	-30	-5	/	/	/
COc1ccc(OC)c(-c2csc(NC(=O)CSc3ccc(Br)cc3)n2)c1	-1	0	4	-1	3	1	/	/
Cc1ccc(OCCOC(=O)c2cc(S(=O)(=O)N3CCCCC3)ccc2N2CCOCC2)cc1	3	0	-11	49	3	30	72*	52
CN(C(=O)c1cc2c(s1)-c1ccccc1S(=O)(=O)C2)c1ccccc1	5	1	4	2	0	-3	/	/
CC1(C(=O)Nc2ccc3ccccc3c2)CCC(=O)N1CCCn1ccnc1 (stereo unspecified)	/	1	-7	14	-7	/	/	/
CC(C)(C)c1ccc(OCc2ccc(C(=O)NCc3cccnc3)o2)cc1	-1	0	6	-132	2	0	/	/
Cc1ccc(F)c(S(=O)(=O)NC(=O)C2(C)CCN2C(=O)CC(c2ccccc2)c2ccccc2)c1 (stereo unspecified)	/	0	-3	-35	-1	/	/	/
Cc1cc(C)n2cc(CSc3ccccn3)nc2n1	1	1	-64	-16	-17	6	/	/
CCOC(=O)N1CCN(c2ncnc3c2[nH]c2ccc(F)cc23)CC1	1	0	-109	80*	-36	64	95*	73*
COCCNC(=O)CSCc1nc(-c2ccc(SC)cc2)oc1C	3	0	-33	92*	-10	-2	85*	86*
Cc1ccc(S(=O)(=O)Nc2cnc3ccccc3c2)cc1	1	1	-37	49	-15	-13	44	41
COc1ccc(Nc2oc(COc3ccc(C)cc3)nc2C#N)cc1	1	0	20	-20	6	-10	/	/
C=C(C(=O)c1ccccc1)C(NC(C)(C)C)c1ccccc1 (stereo unspecified)	/	-1	2	92*	0	/	78*	29
O=[N+]([O-])c1ccc(NC(=S)NCCc2ccc(Cl)cc2)cc1	1	0	18	69	6	0	96*	88*
NNC(=S)NCCc1ccccc1	-4	0	5	66	-4	-24	-2	-7
CN(c1ccc(F)cc1)S(=O)(=O)c1ccc(Cl)c(C(=O)Nc2ccncc2)c1	5	0	-4	87*	-2	0	54	60
OCCCNc1ncnc2[nH]ncc12	/	3	-61	-14	-12	/	/	/
CC(C(=O)Nc1ccccc1)c1ccc(-c2ccccc2)c(F)c1 (stereo unspecified)	-3	/	/	74*	/	-10	52	54
COc1ccc(/C=N\NC(=O)c2ccccc2Br)cc1COc1c(F)c(F)cc(F)c1F	0	0	13	49	8	-22	35	51
SMILES	NR2E3 ag-1	KLK7 zymogen act	ADAM10 inh	NR2E3 ag-2	ADAM17 inh	GASC-1 inh	NR2E3 ag conf	GAL4-VP16 luc
Cc1ccc(S(=O)(=O)N2CCN(c3ncnc4sccc34)CC2)cc1	0	0	6	103*	-1	4	94*	83*
CCOc1ccc(S(=O)(=O)Nc2ccc3c(c2)n(C)c(=O)n3C)cc1	3	0	2	74*	-3	7	62	59
O=S(=O)(NC1CCCC1)c1ccc(S(=O)(=O)N2CCc3ccccc32)cc1	1	0	15	55	6	-4	79*	54
CC1Cc2ccccc2N1C(=S)NC(=O)c1ccc(Cl)cc1Cl (stereo unspecified)	2	0	2	78*	-1	5	28	26
Clc1ccc2nc(-c3ccccn3)c(Nc3ccc4c(c3)OCO4)n2c1	2	0	0	52	1	-9	-66	-87
CCNc1nc(Cl)nc(NNC(=O)C(C)Oc2ccccc2)n1 (stereo unspecified)	-4	0	-8	15	0	2	/	/
O=C1C(Nc2ccc(O)cc2)=C/C(=N/S(=O)(=O)c2cccs2)c2ccccc21	/	1	5	103*	4	-6	100*	99*
CCC(=O)N1CCCc2cc(S(=O)(=O)N3CCN(c4ccccn4)CC3)ccc21	-1	1	3	69	3	26	93*	6
CN(C)c1ccc(-c2csc(C(O)c3ccccc3)n2)cc1 (stereo unspecified)	/	0	-2	-168	1	/	/	/
Cc1ccc(CNc2ncnc3c2cnn3C2CCCCO2)cc1 (stereo unspecified)	/	0	-12	-4	-3	/	/	/
OC[C@@H]1CN(Cc2ccc(F)cc2)C[C@H](n2cnc3c(Nc4ccccc4)ncnc32)O1	/	1	-3	-50	-1	/	/	/
c1ccc(-c2nc(NCC3CCCO3)c3ccccc3n2)nc1 (stereo unspecified)	0	0	-27	89*	-10	-3	-8	2
O=S(=O)(Nc1nc(-c2ccccc2)cs1)c1cccc(C(F)(F)F)c1	0	0	15	71*	1	4	88*	76*
O=c1[nH]cnc2c1nnn2C1OC(CO)C(O)C1O (stereo unspecified)	/	-1	-9	49	-3	/	-40	26
COC(=O)c1ccccc1SCC(=O)Nc1ccc(N2CCOCC2)cc1	5	1	-14	-59	-4	-12	/	/

Source: PubChem (several laboratories)
